# Results taken from ChEMBL document CHEMBL2150950, “Effect of 4-aryl-2-methyl-5-nitro-1,4-dihydropyridine-3-carboxylates on the guinea pig papillary muscle and isolated human vena saphena magna that is used for coronary artery bypass grafting” (2011).
# Calls of active or inactive are those of the source. The rule behind the calls is not given here.
# What was measured:
# [1] = (§1) Ionotropic effect in guinea pig ventricle papillary muscles assessed as lengthening of 50% repolarized cardiac action potential duration time at 10^-6 M by microelectrode technique relative to untreated control (reference value: 180 to 192 APD50 ms) in presence of 3.1 x 10^-6 M inward rectifier current blocker BaCl2; assay type: functional, Cavia porcellus
# [2] = (§2) Ionotropic effect in guinea pig ventricle papillary muscles assessed as lengthening of 50% repolarized cardiac action potential duration time at 10^-4 M by microelectrode technique relative to untreated control (reference value: 180 to 192 APD50 ms) in presence of 2 x 10^-5 M KATP channel blocker glibenclamide; assay type: functional, Cavia porcellus
# [3] = Vasodilatory activity in human vena saphena magna assessed as reduction in phenylephrine-induced smooth muscle contraction at 10 uM; assay type: functional
# Method in brief: (§3)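 Saphenous vein rings came from 37 CABG patients. They were bathed in Tyrode's solution (mM: NaCl 137, KCl 5.4, CaCl2 1.8, MgCl2 0.9, Tris HCl 10, glucose 5; pH 7.4), equilibrated 45–60 min and washed every 15 min. Rings were precontracted with 10^-4 M phenylephrine, then given cumulative test agent at 10^-7 to 10^-4 M. Isometric relaxation was recorded, as means ± SE.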
# [4] = as §2, with “10%” for “50%”, “10^-5” for “10^-4”, “52” for “180”, “54 APD10” for “192 APD50”; assay type: functional, Cavia porcellus
# [5] = Ionotropic effect in guinea pig right ventricle papillary muscles assessed as contraction force at 10^-7 M by force transduction assay relative to untreated control (reference value: 100%) in presence of 2 x 10^-5 M KATP channel blocker glibenclamide; assay type: functional, Cavia porcellus, Heart right ventricle
# [6] = Ionotropic effect in guinea pig right ventricle papillary muscles assessed as contraction force at 10^-4 M by force transduction assay relative to untreated control (reference value: 100%); assay type: functional, Cavia porcellus, Papillary muscle
# [7] = as §2, with “of 1” for “of 2”, “x 10^-6” for “x 10^-5”, “M IKr” for “M KATP”, “blocker Sotalol” for “blocker glibenclamide”; assay type: functional, Cavia porcellus
# [8] = (§4) Ionotropic effect in guinea pig ventricle papillary muscles assessed as lengthening of 25% repolarized cardiac action potential duration time at 10^-7 M by microelectrode technique relative to untreated control (reference value: 120 to 131 APD25 ms) in presence of 1 x 10^-6 M IKr channel blocker Sotalol; assay type: functional, Cavia porcellus
# [9] = as §4, with “of 2” for “of 1”, “x 10^-5” for “x 10^-6”, “M KATP” for “M IKr”, “blocker glibenclamide” for “blocker Sotalol”; assay type: functional, Cavia porcellus
# [10] = as §1, with “of 25%” for “of 50%”, “at 10^-5” for “at 10^-6”, “value: 120” for “value: 180”, “to 131 APD25” for “to 192 APD50”; assay type: functional, Cavia porcellus
# [11] = as §4, with “10%” for “25%”, “10^-6” for “10^-7”, “52” for “120”, “54 APD10” for “131 APD25”; assay type: functional, Cavia porcellus
# [12] = as §1, with “of 25%” for “of 50%”, “at 10^-4” for “at 10^-6”, “value: 120” for “value: 180”, “to 131 APD25” for “to 192 APD50”; assay type: functional, Cavia porcellus
# [13] = Vasodilatory activity in human vena saphena magna assessed as relaxation of phenylephrine-induced smooth muscle contraction at 10^-7 to 10^-4 M; assay type: functional; method in brief: as §3
# [14] = as §4, with “10^-5” for “10^-7”; assay type: functional, Cavia porcellus
# [15] = as §2, with “10^-5” for “10^-4”; assay type: functional, Cavia porcellus
# [16] = as §2, with “at 10^-5” for “at 10^-4”, “of 1” for “of 2”, “x 10^-6” for “x 10^-5”, “M IKr” for “M KATP”, “blocker Sotalol” for “blocker glibenclamide”; assay type: functional, Cavia porcellus
# [17] = Ionotropic effect in guinea pig ventricle papillary muscles assessed as lengthening of 50% repolarized cardiac action potential duration time at 10^-6 M by microelectrode technique relative to untreated control (reference value: 132 to 176 APD50 ms); assay type: functional, Cavia porcellus, Papillary muscle
# [18] = Ionotropic effect in guinea pig right ventricle papillary muscles assessed as contraction force at 10^-5 M by force transduction assay relative to untreated control (reference value: 100%) in presence of 3.1 x 10^-6 M inward rectifier current blocker BaCl2; assay type: functional, Cavia porcellus, Heart right ventricle
# [19] = Ionotropic effect in guinea pig ventricle papillary muscles assessed as lengthening of […] cardiac action potential duration time at 10^-5 M by microelectrode technique relative to untreated control (reference value: 37 to 47 […] ms); assay type: functional, Cavia porcellus, Papillary muscle
# [20] = as §1, with “25%” for “50%”, “120” for “180”, “131 APD25” for “192 APD50”; assay type: functional, Cavia porcellus
# [21] = as §4, with “10%” for “25%”, “52” for “120”, “54 APD10” for “131 APD25”; assay type: functional, Cavia porcellus
# [22] = as §1, with “10%” for “50%”, “52” for “180”, “54 APD10” for “192 APD50”; assay type: functional, Cavia porcellus
# [23] = as §2, with “10%” for “50%”, “10^-7” for “10^-4”, “52” for “180”, “54 APD10” for “192 APD50”; assay type: functional, Cavia porcellus
# [24] = Ionotropic effect in guinea pig right ventricle papillary muscles assessed as contraction force at 10^-7 M by force transduction assay relative to untreated control (reference value: 100%); assay type: functional, Cavia porcellus, Papillary muscle
# [25] = Ionotropic effect in guinea pig ventricle papillary muscles assessed as lengthening of 25% repolarized cardiac action potential duration time at 10^-5 M by microelectrode technique relative to untreated control (reference value: 84 to 104 APD25 ms); assay type: functional, Cavia porcellus, Papillary muscle
# [26] = Ionotropic effect in guinea pig right ventricle papillary muscles assessed as contraction force at 10^-7 M by force transduction assay relative to untreated control (reference value: 100%) in presence of 3.1 x 10^-6 M inward rectifier current blocker BaCl2; assay type: functional, Cavia porcellus, Heart right ventricle
# [27] = as §1, with “of 10%” for “of 50%”, “at 10^-4” for “at 10^-6”, “value: 52” for “value: 180”, “to 54 APD10” for “to 192 APD50”; assay type: functional, Cavia porcellus
# [28] = as §1, with “of 90%” for “of 50%”, “at 10^-4” for “at 10^-6”, “value: 209” for “value: 180”, “to 222” for “to 192”; assay type: functional, Cavia porcellus
# [29] = as §2, with “25%” for “50%”, “10^-5” for “10^-4”, “120” for “180”, “131 APD25” for “192 APD50”; assay type: functional, Cavia porcellus
# [30] = as §4, with “50%” for “25%”, “180” for “120”, “192 APD50” for “131 APD25”; assay type: functional, Cavia porcellus
# [31] = Ionotropic effect in guinea pig ventricle papillary muscles assessed as lengthening of 25% repolarized cardiac action potential duration time at 10^-4 M by microelectrode technique relative to untreated control (reference value: 84 to 104 APD25 ms); assay type: functional, Cavia porcellus, Papillary muscle
smiles,measurement,setting,value
CCCOCCOC(=O)C1=C(C)NC=C([N+](=O)[O-])C1c1ccccc1OC(F)F (stereo unspecified),Time,[1],224 ms
same,Time,[2],247 ms
same,Activity,[3],Active
same,Time,[4],61 ms
same,Activity,[5],103%
same,Activity,[6],190.8%
same,Time,[7],218.9 ms
same,Time,[8],130 ms
same,Time,[9],141 ms
same,Time,[10],155 ms
same,Time,[11],49 ms
same,Time,[12],158 ms
same,Activity,[13],Active
same,Time,[14],133.6 ms
same,Time,[15],235 ms
same,Time,[16],199 ms
same,Time,[17],196 ms
same,Activity,[18],193%
same,Time,[19],46 ms
same,Time,[20],149.7 ms
same,Time,[21],54.2 ms
same,Time,[22],60.9 ms
same,Time,[23],59.5 ms
same,Activity,[24],108%
same,Time,[25],133 ms
same,Activity,[26],111.4%
same,Time,[27],61.36 ms
same,Time,[28],267.9 ms
same,Time,[29],155 ms
same,Time,[30],195 ms
same,Time,[31],146.9 ms
